According to ChEMBL document CHEMBL1149546, “(2R,3S)-(+)- and (2S,3R)-(-)-Halofuginone lactate: synthesis, absolute configuration, and activity against Cryptosporidium parvum” (Bioorg Med Chem Lett, 2007):
Active and inactive are the calls of the source. No cut-off for these calls is given here.

Key:
Cryptosporidium parvum [1] = experiment: Antiprotozoal activity against Cryptosporidium parvum; type: functional, organism-based
Procedure, shortened: (§1)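 C. parvum development measured in host-cell culture across three independent compound dilution series, with monensin as positive control. The read-out was parasite foci area, with control and test cultures normalized to 100,000 µm² of foci area.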

Cryptosporidium parvum [2] = experiment: Antiprotozoal activity against Cryptosporidium parvum at 0.8 nM; type: functional, organism-based; procedure, shortened: as §1
Mus musculus [3] = experiment: Toxicity in Crl:NMRI mouse at 20 mg/kg, po; type: organism-based; design: dose 20 mg/kg, route oral; settings: in vivo
Procedure, shortened: (§2)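 Single oral doses of lactate salts (5, 10 and/or 20 mg/kg bodyweight) were given to 4-week-old female Crl:NMRI mice, n = 3 per group. Moribund mice were euthanized.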

Mus musculus [4] = experiment: Toxicity in Crl:NMRI mouse at 5 mg/kg, po; type: organism-based; design: dose 5 mg/kg, route oral; settings: in vivo; procedure, shortened: as §2
Mus musculus [5] = experiment: Toxicity in Crl:NMRI mouse at 10 mg/kg, po; type: organism-based; design: dose 10 mg/kg, route oral; settings: in vivo; procedure, shortened: as §2
Cryptosporidium parvum [6] = experiment: Antiprotozoal activity against Cryptosporidium parvum up to 6 nM; type: functional; procedure, shortened: as §1

Row | SMILES | Activity (Cryptosporidium parvum [1]) | Activity (Cryptosporidium parvum [2]) | Activity (Cryptosporidium parvum [6]) [%] | other results
1 | O=C(CC1NCCCC1O)Cn1cnc2cc(Br)c(Cl)cc2c1=O (racemic; form 2) | Active | inactive |  | 
2 | CC(O)C(=O)O.O=C(C[C@@H]1NCCC[C@H]1O)Cn1cnc2cc(Br)c(Cl)cc2c1=O |  |  |  | Activity (Mus musculus [3]): Not Active
3 | O=C(CC1NCCCC1O)Cn1cnc2cc(Br)c(Cl)cc2c1=O (racemic; form 1) | Active | inactive |  | 
4 | CC(O)C(=O)O.O=C(C[C@H]1NCCC[C@@H]1O)Cn1cnc2cc(Br)c(Cl)cc2c1=O | Active | inactive |  | Activity (Mus musculus [4]): Toxic; Activity (Mus musculus [5]): Toxic
5 | CC(O)C(=O)O.O=C(CC1NCCCC1O)Cn1cnc2cc(Br)c(Cl)cc2c1=O (racemic; form 1) [HALOFUGINONE LACTATE] |  |  | 80 | 
6 | Br.O=C(CC1NCCCC1O)Cn1cnc2cc(Br)c(Cl)cc2c1=O (racemic; form 2) [HALOFUGINONE HYDROBROMIDE] |  |  | 80 | 
